The record followed here is ChEMBL document CHEMBL1151937, “Synthesis and evaluation of an acyl-chain unsaturated analog of the Th2 biasing, immunostimulatory glycolipid, OCH” (Bioorg Med Chem Lett, 2009).

The source made the active and inactive calls. No cut-off for these calls is given here.

Format in all cases: functional, cell-based
The subject of one experiment is iNKT. Kind of experiment: Stimulation of human iNKT cell proliferation.
Experiment [1] relates to Splenocyte. Kind of experiment: Stimulation of mouse splenocyte proliferation by [3H]thymidine after 48 hrs by incorporation assay. In outline: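 Mouse splenocytes exposed to lipid at varying concentrations; proliferation read out as tritiated thymidine incorporation. Values are means of duplicate wells.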
Experiment [2] concerns Splenocyte. Kind of experiment: Stimulation of IL4 production in C57BL/6 mouse splenocytes after 48 hrs by ELISA. In short, it runs like this: (§1)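 C57BL/6 mouse splenocytes cultured 48 h with lipid over a range of concentrations; IL-4 and IFNγ measured in culture supernatants by standard sandwich ELISA. Values are means of duplicate wells.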
Background: In an ELISA, binding on a coated surface is turned into a signal by an enzyme label.

Experiment [3] concerns Splenocyte. Kind of experiment: Stimulation of IFN-gamma production in C57BL/6 mouse splenocytes after 48 hrs by ELISA. In outline:
as §1

On to `CCCCCCCCCCCCCCCCCCCCCCCC(=O)N[C@@H](CO[C@H]1O[C@H](CO)[C@H](O)[C@H](O)[C@H]1O)[C@H](O)[C@H](O)CCCCC`, for which the result in the experiment with iNKT and with Splenocyte [1] was Active.
As for `CCCCC/C=C\C/C=C\CCCCCCCCCC(=O)N[C@@H](CO[C@H]1O[C@H](CO)[C@H](O)[C@H](O)[C@H]1O)[C@H](O)CCCCCC`, the outcome in the experiment with iNKT was inactive. The outcome with Splenocyte [2], with Splenocyte [1] and in the experiment on Splenocyte [3] was Active.
Regarding `CCCCC/C=C\C/C=C\CCCCCCCCCC(=O)N[C@@H](CO[C@H]1O[C@H](CO)[C@H](O)[C@H](O)[C@H]1O)[C@H](O)[C@H](O)CCCCCCCCCCCCCC`, the result in the experiment with iNKT and in the experiment with Splenocyte [1] was Active.
Take `CCCCCCCCCCCCCCCCCCCC(=O)N[C@@H](CO[C@H]1O[C@H](CO)[C@H](O)[C@H](O)[C@H]1O)[C@H](O)CCCCCC`: the outcome in the experiment on iNKT, with Splenocyte [2] and with Splenocyte [3] was inactive. The outcome with Splenocyte [1] was Active.
Regarding `CCCCCCCCCCCCCCCCCCCC(=O)N[C@@H](CO[C@H]1O[C@H](CO)[C@H](O)[C@H](O)[C@H]1O)[C@H](O)[C@H](O)CCCCC`, the result in the experiment on iNKT, in the experiment with Splenocyte [2] and in the experiment with Splenocyte [3] was inactive. The result in the experiment with Splenocyte [1] was Active.
